Experimental data taken from ChEMBL document CHEMBL1149438, “Antimalarial activity of 4-(5-trifluoromethyl-1H-pyrazol-1-yl)-chloroquine analogues” (Bioorg Med Chem Lett, 2006).
≈ marks a conversion by molar mass, not a printed value.

How the values were obtained:
Plasmodium falciparum = experiment: Antimalarial activity against chloroquine-resistant Plasmodium falciparum W2 infected human erythrocytes; format: functional, organism-based
Method in brief: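 P. falciparum W2 (chloroquine-resistant) grown in human O+ erythrocytes, RPMI 1640 with 10% human plasma. Sorbitol-synchronized trophozoites plated at 2% parasitaemia, 2.5% haematocrit. Molecules dissolved in ethanol, serially diluted in hypoxanthine-free RPMI 1640, chloroquine reference run in parallel. Growth read by [³H]hypoxanthine incorporation. IC50 taken relative to drug-free control cultures.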

Plasmodium berghei [1] = experiment: Growth inhibition of Plasmodium berghei infected BALB/c mice (Mus musculus) at 20 mg/kg subcutaneous dose; format: functional, NK65; design: scale not given: the % may be the effect or the level left
Method in brief: (§1)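 Balb/c mice infected with blood-stage P. berghei, 6 per group, given 20 mg/kg orally or subcutaneously. Controls were untreated or saline-treated mice, plus mice given non-curative chloroquine. Blood smears were methanol-fixed and Giemsa-stained, and parasitaemia was counted in 1000 to 6000 erythrocytes. Percent reduction of parasite growth is relative to non-treated mice at day 7 post-inoculation.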

Plasmodium berghei [2] = experiment: Growth inhibition of Plasmodium berghei infected BALB/c mice (Mus musculus) at 20 mg/kg perorallydose; format: functional, NK65; design: scale not given: the % may be the effect or the level left; conditions: route oral; method in brief: as §1
Plasmodium berghei [3] = experiment: Growth inhibition of Plasmodium berghei in BALB/c mice (Mus musculus) at 15 mg/kg peroral dose; format: functional, NK65; design: scale not given: the % may be the effect or the level left; conditions: route oral
Plasmodium berghei [4] = experiment: Growth inhibition of Plasmodium berghei infected BALB/c mice (Mus musculus) at 15 mg/kg subcutaneous dose; format: functional, NK65; design: scale not given: the % may be the effect or the level left

SMILES	IC50 (Plasmodium falciparum) [µg/mL]	also measured
Fc1ccc(-c2cc(C(F)(F)F)n(-c3ccnc4cc(Cl)ccc34)n2)cc1	27.6 (≈ 70.5 µM)	
OC1(C(F)(F)F)CC(c2ccc(-c3ccccc3)cc2)=NN1c1ccnc2cc(Cl)ccc12 (stereo not given)	2.12 (≈ 4.53 µM)	
OC1(C(F)(F)F)CC(c2ccc(Br)cc2)=NN1c1ccnc2cc(Cl)ccc12 (stereo not given)	1.55 (≈ 3.29 µM)	Activity (Plasmodium berghei [1]): 82%; Activity (Plasmodium berghei [2]): 0%
OC1(C(F)(F)F)CC(c2ccc(Cl)cc2)=NN1c1ccnc2cc(Cl)ccc12 (stereo not given)	1.69 (≈ 3.97 µM)	Activity (Plasmodium berghei [1]): 47%; Activity (Plasmodium berghei [2]): 0%
COc1ccc(-c2cc(C(F)(F)F)n(-c3ccnc4cc(Cl)ccc34)n2)cc1	> 50	
Cc1ccc(C2=NN(c3ccnc4cc(Cl)ccc34)C(O)(C(F)(F)F)C2)cc1 (stereo not given)	3.04 (≈ 7.49 µM)	
OC1(C(F)(F)F)CC(c2ccccc2)=NN1c1ccnc2cc(Cl)ccc12 (stereo not given)	1.39 (≈ 3.55 µM)	Activity (Plasmodium berghei [1]): 0%; Activity (Plasmodium berghei [2]): 0%
COc1ccc(C2=NN(c3ccnc4cc(Cl)ccc34)C(O)(C(F)(F)F)C2)cc1 (stereo not given)	> 50	
O=[N+]([O-])c1ccc(C2=NN(c3ccnc4cc(Cl)ccc34)C(O)(C(F)(F)F)C2)cc1 (stereo not given)	5.71 (≈ 13.1 µM)	
FC(F)(F)c1cc(-c2ccc(-c3ccccc3)cc2)nn1-c1ccnc2cc(Cl)ccc12	18.5 (≈ 41.2 µM)	
Cc1cc(C(F)(F)F)n(-c2ccnc3cc(Cl)ccc23)n1	4.29 (≈ 13.8 µM)	
FC(F)(F)c1cc(-c2ccc(Br)cc2)nn1-c1ccnc2cc(Cl)ccc12	> 50	
Cc1ccc(-c2cc(C(F)(F)F)n(-c3ccnc4cc(Cl)ccc34)n2)cc1	> 50	
OC1(C(F)(F)F)CC(c2ccc(F)cc2)=NN1c1ccnc2cc(Cl)ccc12 (stereo not given)	2.13 (≈ 5.2 µM)	
FC(F)(F)c1cc(-c2ccccc2)nn1-c1ccnc2cc(Cl)ccc12	9.53 (≈ 25.5 µM)	
FC(F)(F)c1cc(-c2ccc(Cl)cc2)nn1-c1ccnc2cc(Cl)ccc12	> 50	
O=[N+]([O-])c1ccc(-c2cc(C(F)(F)F)n(-c3ccnc4cc(Cl)ccc34)n2)cc1	> 50	
CCN(CC)CCCC(C)Nc1ccnc2cc(Cl)ccc12 (stereo not given) [CHLOROQUINE]		Activity (Plasmodium berghei [3]): 53%; Activity (Plasmodium berghei [4]): 100%
